Laboratory results published in ChEMBL document CHEMBL3596140, “Bisleuconothine A Induces Autophagosome Formation by Interfering with AKT-mTOR Signaling Pathway” (J Nat Prod, 2015).
Active and inactive are the calls of the source. No cut-off for these calls is given here.

How the values were obtained:
[1] = system: A549; test: Prevention of autophagosome degradation in human A549 cells assessed as upregulation of p62 expression at 5 uM after 6 hrs by Western blot analysis; format: functional, cell-based
Summary of the method: (§1)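 A549 cells kept in serum-free medium for 1 h, then exposed to 6 μM compound or 5 μM everolimus, with or without bafilomycin A1 (400 nM), for 6 h. LC3 and p62 levels in lysates assessed by Western blot to follow autophagic flux.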

[2] = system: A549; test: Induction of autophagy in human A549 cells assessed as increase in conversion of LC3-1 to LC3-2 at 5 uM after 6 hrs by Western blot analysis; format: functional, cell-based; summary of the method: as §1
[3] = system: A549; test: Induction of autophagic punctation in human A549 cells assessed as increase of puncta with LC3 at 5 uM after 6 hrs by immunofluorescence staining-based microscopic analysis relative to control; format: functional, cell-based
Summary of the method: (§2)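 A549 cells on chamber slides placed in serum-free medium for 1 h, then exposed for 6 h to 6 μM compound, 5 μM everolimus or 400 nM bafilomycin A1. Fixed in ice-cold methanol for 15 min at −20 °C and blocked. Stained for LC3B, LAMP2 and p62 with Alexa Fluor 488/546/647 secondaries, mounted with DAPI, and puncta assessed by fluorescence microscopy.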

[4] = system: A549; test: Induction of autophagic punctation in human A549 cells assessed as increase of puncta with p62 at 5 uM after 6 hrs by immunofluorescence staining-based microscopic analysis relative to control; format: functional, cell-based; summary of the method: as §2
[5] = molecular target: Serine/threonine-protein kinase mTOR (Homo sapiens) (UniProt P42345); test: Inhibition of mTOR phosphorylation at ser2448 in human A549 cells at 5 uM after 3 to 24 hrs by Western blot analysis; format: cell-based
Summary of the method: (§3)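 A549 total lysates harvested 3, 6, 12 or 24 h after exposure to 6 μM compound or 5 μM everolimus. Western blot on PVDF with antibodies to phospho-mTOR Ser2448, phospho-AKT Thr308 and Ser473, phospho-p70S6K Thr389, phospho-PDK1 Ser241 and PRAS40 Thr246, alongside total proteins and β-actin.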

[6] = molecular target: Serine/threonine-protein kinase mTOR (Homo sapiens) (UniProt P42345); test: Inhibition of mTOR in human A549 cells assessed as downregulation of p70S6K phosphorylation at thr389 at 5 uM after 3 to 24 hrs by Western blot analysis; format: cell-based; summary of the method: as §3
[7] = system: A549; test: Inhibition of AKT in human A549 cells assessed as downregulation of PRAS40 phosphorylation at thr246 at 5 uM after 3 to 12 hrs by Western blot analysis; format: cell-based; summary of the method: as §3

SMILES: CO[C@H]1C[C@@H]2CC[C@@H](C)[C@@](O)(O2)C(=O)C(=O)N2CCCC[C@H]2C(=O)O[C@H]([C@H](C)C[C@@H]2CC[C@@H](OCCO)[C@H](OC)C2)CC(=O)[C@H](C)/C=C(\C)[C@@H](O)[C@@H](OC)C(=O)[C@H](C)C[C@H](C)/C=C/C=C/C=C/1C
- Activity [1]: inactive
- Activity [2]: Active
- Activity [3]: inactive
- Activity [4]: inactive
- inhibition [5]: Active
- inhibition [6]: Active
- inhibition [7]: inactive
